Experimental data gathered from unrelated publications.
Protocols differ between the studies behind these lines.
Target: Rhodopsin kinase GRK7 (GRK7, Homo sapiens, UniProt Q8WTQ7)
Residues used in one study (Q8WTQ7 1-553): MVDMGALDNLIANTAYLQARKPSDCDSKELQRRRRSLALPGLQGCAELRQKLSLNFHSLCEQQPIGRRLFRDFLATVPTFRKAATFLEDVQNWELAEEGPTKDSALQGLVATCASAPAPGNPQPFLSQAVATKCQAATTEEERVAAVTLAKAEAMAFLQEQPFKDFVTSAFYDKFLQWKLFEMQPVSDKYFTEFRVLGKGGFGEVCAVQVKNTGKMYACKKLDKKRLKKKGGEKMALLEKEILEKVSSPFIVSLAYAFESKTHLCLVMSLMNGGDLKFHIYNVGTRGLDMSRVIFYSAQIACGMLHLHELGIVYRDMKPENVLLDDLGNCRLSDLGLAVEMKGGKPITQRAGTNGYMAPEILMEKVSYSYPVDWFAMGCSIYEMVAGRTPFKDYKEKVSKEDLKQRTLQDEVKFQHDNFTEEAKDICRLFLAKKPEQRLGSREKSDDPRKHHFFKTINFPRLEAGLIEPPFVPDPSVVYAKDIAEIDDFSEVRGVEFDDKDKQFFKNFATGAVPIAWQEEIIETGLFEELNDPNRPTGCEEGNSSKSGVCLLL

With `CN(C)c1nccc(-c2cnc3ncccn23)n1` the remaining binding was 41% (binding; 1 µM).
`CCC(=O)N[C@@H]1CC[C@H](C(=O)N(C)c2ccc(-c3nc4ccccc4o3)cc2)C1` gave a remaining binding of 93% (cell-free assay; competition with immobilised ligand; 1 µM).
With `COc1ncc2cc3ccccc3nc2c1C#N` the remaining binding was 100% (cell-free assay; competition with immobilised ligand; 5 µM).
`COc1cc(-c2cn(C3CCc4ccccc4N(CC(F)(F)F)C3=O)nn2)ccc1-n1ccc(C)n1` (stereo not shown) has a remaining binding of 87% (cell-free assay; competition with immobilised ligand; 1 µM).
`O=C(c1ccc(Nc2ncc(Cl)c(-c3ccc(Cl)s3)n2)cc1)N1CCC(N2CCCC2)CC1` has a remaining binding of 84% (binding; competition with immobilised ligand; 1 µM).
For `CCCOc1ccc([C@@H]2[C@@H](C(=O)O)[C@H](c3ccc4c(c3)OCO4)CN2CC(=O)Nc2c(CC)cccc2CC)cc1`, the remaining binding was 99% (cell-free assay; competition with immobilised ligand; 1 µM).
`C=CC(=O)N1CCC(C(=O)NCC(=O)N2CCN(c3nc(-c4cnc(N)nc4C(F)F)nc(N4CCOCC4)n3)CC2)CC1` gave a remaining binding of 87% (binding; competition with immobilised ligand; 1 µM).
With `O=C(NCCCN1CCOCC1)c1ccc(Nc2nccc(-c3cc4ccccc4s3)n2)cc1` the remaining binding was 100% (binding; competition with immobilised ligand; 1 µM).
For `O=C(NCCCC1CCCCC1)c1ccc(CNC(=O)c2cnn(-c3ccccc3)c2C(F)(F)F)cc1`, the remaining binding was 100% (cell-free assay; competition with immobilised ligand; 0.1 µM).
The remaining binding of `O=C(NCC1CCOCC1)c1n[nH]cc1NC(=O)c1c(F)cccc1F` is reported as 89% (binding; competition with immobilised ligand; 1 µM).
`FC(F)(F)c1ccc2c(c1)nc(-c1cccnc1)n2C1CC1` has a remaining binding of 81% (cell-free assay; competition with immobilised ligand; 1 µM).
For `N[C@H]1CCN(c2nccc(-c3cnn4ncccc34)n2)C1`, the remaining binding was 100% (binding; 1 µM).
`O=C(Nc1cccnn1)N1CC(C/C=C/c2cncc(Oc3ccc(C(F)(F)F)cn3)n2)C1` gave a remaining binding of 85% (cell-free assay; competition with immobilised ligand; 1 µM).
`COc1cnc(Nc2cccc(S(N)(=O)=O)c2)nc1N1CCN(c2ccccc2)CC1` gave a remaining binding of 58% (binding; competition with immobilised ligand; 1 µM).
For `CC1CCCN1c1nccc(-c2cnn3ncccc23)n1` (stereo not shown), the remaining binding was 100% (binding; 1 µM).
`O=C(c1ccc(Nc2ncc(Cl)c(-c3cc4ccccc4s3)n2)cc1)N1CCC(N2CCCC2)CC1` has a remaining binding of 56% (binding; competition with immobilised ligand; 1 µM).
The remaining binding of `CN(CCCC(F)(F)F)c1nccc(-c2cnn3ncccc23)n1` is reported as 93% (binding; 1 µM).
`CCN1CCN(Cc2ccc(C(=O)Nc3ccc(C)c(Oc4ccc5c(c4)CC(=O)N5)c3)cc2C(F)(F)F)CC1` has a remaining binding of 100% (binding; competition with immobilised ligand; 1 µM).
With `CN(C)c1nccc(-c2cnn3ncccc23)n1` the remaining binding was 100% (binding; 1 µM).
`COc1cc(-c2cn(C3CCc4c(F)cccc4N(CC(F)(F)F)C3=O)nn2)ccc1-n1cnc(C)c1` (stereo not shown) gave a remaining binding of 100% (cell-free assay; competition with immobilised ligand; 1 µM).
With `C[C@H]1CCN(c2nccc(-c3cnn4ncccc34)n2)C1` the remaining binding was 78% (binding; 1 µM).
For `C[C@@H](c1ccc(-n2cnc3c(N)ncnc32)cc1)N1CCc2nn(C)c(Cc3ccccc3)c2C1=O`, the remaining binding was 72% (binding; competition with immobilised ligand; 0.1 µM).
